These results are taken from the array DNA melting data of Ke et al. (doi:10.1101/2024.01.08.574731).

Data set [1] is described as follows: folding enthalpy; higher = less favourable; fluorescence melt of hairpins on a sequencing array, two-state fit. Particulars: sodium 0.088 M. An outline of the steps: (§1)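 In 50 mM Na-HEPES pH 8.0 containing 25 mM NaCl, hairpins from the library on a sequenced MiSeq flow cell were imaged for Cy3 fluorescence at 2.5 °C steps up to 60 °C, with Cy3 and quencher oligos annealed. After normalisation to pre-quench Cy3 and to control constructs, two-state fits with bootstrapping gave melting temperature and folding enthalpy. Four replicates were combined by inverse-variance weighting, and fitted temperatures were shifted up by 9.35 °C to match UV melts.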

The nature of data set [2]: melting temperature; fluorescence melt of hairpins on a sequencing array, two-state fit, raised by 9.35 °C to match UV melts. Particulars: sodium 0.088 M. An outline of the steps: as §1

For GCTACGCGAAAGCGAAGC (((.(((....))).))), in data set [1], the folding enthalpy is -36.7 kcal/mol. In addition, the Tm in data set [2] turned out to be 57.5 °C.
For GGAGGCGAAAGCCTGTCC ((((((....)))..))), the folding enthalpy in data set [1] is -8.31 kcal/mol. Moreover, the Tm in data set [2] came to 38 °C.
GAAGAGGGAAACCTCCTC ((.((((....)))).)): in data set [1], the folding enthalpy is -14.9 kcal/mol. Besides, in data set [2], the Tm turned out to be 26.4 °C.
The like results for GACGCAACGAAAGTTGTC (((..(((....)))))) were, in that order, -10 kcal/mol and 34.1 °C.
GATCTTCGTCAAGATC ((((((....)))))): in data set [1], the folding enthalpy is -33.5 kcal/mol. In addition, the Tm in data set [2] is 40.7 °C.
The like results for GAAAACCGAAAGGTTTC (((.(((....)))))) were, in that order, -15.9 kcal/mol and 44.2 °C.
The like results for GATCATGCGCATGATC ((((((....)))))) were, in that order, -57.1 kcal/mol and 57.2 °C.
The like results for GGGTCAGGAAACTGATCC ((.((((....)))).)) were, in that order, -38.9 kcal/mol and 51.9 °C.
As to GGGATCCGAAAGGACCCC (((.(((....))).))), in data set [1], the folding enthalpy was -35.2 kcal/mol. The Tm in data set [2] was 59.1 °C.
Take GCAGCTACGAAAGTATGC (((..(((....)))))): the folding enthalpy in data set [1] was -15 kcal/mol. Also, in data set [2], the Tm is 36.1 °C.
In the case of GGTTGAGGAAACTCAGCC ((.((((....)))).)), in data set [1], the folding enthalpy was -33.4 kcal/mol. Besides, the Tm in data set [2] was determined as 50 °C.
The like results for GGCTTTGGAAACAAGGCC (((.(((....))).))) were, in that order, -40.5 kcal/mol and 51.6 °C.
Take GGATACGAAAGTATCC ((((((....)))))): the folding enthalpy in data set [1] is -39.1 kcal/mol. The Tm in data set [2] worked out at 66 °C.
The like results for GTTATCGGAAACGATAGC (.(((((....))))).) were, in that order, -21.5 kcal/mol and 43.4 °C.
Take GACGTTGAAAAACGTC ((((((....)))))): the folding enthalpy in data set [1] was -33.9 kcal/mol. In addition, the Tm in data set [2] stood at 60.1 °C.
Take GTCCACGCGAAAGCGGAC (((..(((....)))))): the folding enthalpy in data set [1] was -12.9 kcal/mol. In addition, the Tm in data set [2] amounted to 45.8 °C.
For the sequence GATCTATGGCTAGATC ((((((....)))))), the folding enthalpy in data set [1] is -30.1 kcal/mol. Besides, the Tm in data set [2] turned out to be 37.6 °C.
Take GATCTAATCCTAGATC ((((((....)))))): the folding enthalpy in data set [1] is -25.6 kcal/mol. For the same sequence, in data set [2], the Tm is 38.3 °C.
For GATCCACAGGTGGATC ((((((....)))))), the folding enthalpy in data set [1] is -40.9 kcal/mol. The Tm in data set [2] amounted to 57 °C.
The matching figures for GATCACTCGTGTGATC ((((((....)))))): -37.1 kcal/mol and 57.1 °C.
On to GCGTGACCGAAAGGTCGC (((..(((....)))))), for which, in data set [1], the folding enthalpy was -10.1 kcal/mol. Also, in data set [2], the Tm came out at 51.6 °C.
As to GCAGGGCGAAAGCCGGGC ((..(((....)))..)), the folding enthalpy in data set [1] was -17.4 kcal/mol. In addition, the Tm in data set [2] is 56.9 °C.
Take GTTGTGCGAAAGCAGAAC (((.(((....))).))): the folding enthalpy in data set [1] was -30.9 kcal/mol. Also, the Tm in data set [2] was found to be 54.1 °C.
The matching figures for GCCCAGCGAAAGCTGCGC ((.((((....)))).)): -17.1 kcal/mol and 59 °C.
The like results for GGTTTCGAAAGAAGACC ((((((....))).))) were, in that order, -19.5 kcal/mol and 36.8 °C.
Consider GCCTTGCGAAAGCTGGGC (((..((....))..))), for which the folding enthalpy in data set [1] was -25.9 kcal/mol. For the same sequence, in data set [2], the Tm stood at 62.6 °C.
With GATTGGGGAAACCCAATC (((((((....))))))), in data set [1], the folding enthalpy is -41 kcal/mol. For the same sequence, the Tm in data set [2] amounted to 61 °C.
The like results for GGCAACACGAAAGTGGCC (((..(((....)))))) were, in that order, -37.4 kcal/mol and 52.6 °C.
In the case of GAGAGTGGAAACACTCTC (((((((....))))))), the folding enthalpy in data set [1] was -41.2 kcal/mol. Moreover, the Tm in data set [2] worked out at 61.5 °C.
Take GCGACTGGAAACGGTTGC ((.((.(....).)).)): the folding enthalpy in data set [1] was -32.1 kcal/mol. Further, the Tm in data set [2] turned out to be 43.9 °C.
The matching figures for GCGTAGCCACGC ((((....)))): -9.67 kcal/mol and 58.3 °C.
For GGCTCAGGAAACTGGGTC (.(.(((....))).).), the folding enthalpy in data set [1] is -25.9 kcal/mol. The Tm in data set [2] turned out to be 38 °C.
The like results for GATCAAACGTTTGATC ((((((....)))))) were, in that order, -41.4 kcal/mol and 51 °C.
The matching figures for GGCTAGAAATAGCC (((((....))))): -24.6 kcal/mol and 51.5 °C.
The matching figures for GGCCTTGGAAACAAAGCC (((.(((....))).))): -25.8 kcal/mol and 38.9 °C.
With GATCTTAAGCAAGATC ((((((....)))))), the folding enthalpy in data set [1] was -31.3 kcal/mol. For the same sequence, the Tm in data set [2] turned out to be 40.1 °C.
The like results for GGCGAGCGAAAGCTAGCC (((.(((....))).))) were, in that order, -42.2 kcal/mol and 68.7 °C.
The matching figures for GCGTCTGAACGC ((((....)))): -25.2 kcal/mol and 54 °C.
The matching figures for GGCATTCGAAAGAAGGCC (((.(((....))).))): -41.7 kcal/mol and 60.4 °C.
On to GGTGATGGAAACGTCATC (.(((.(....).))).), for which the folding enthalpy in data set [1] was -26.4 kcal/mol. For the same sequence, in data set [2], the Tm came to 34.7 °C.
On to GATCCGACACCGGATC ((((((....)))))), for which, in data set [1], the folding enthalpy is -37.4 kcal/mol. Moreover, the Tm in data set [2] came out at 55.4 °C.
Turning to GCTGGGACGAAAGTCAGC (((..(((....)))))), the folding enthalpy in data set [1] is -19.3 kcal/mol. Besides, in data set [2], the Tm stood at 46.3 °C.
In the case of GATCGAGCTCTCGATC ((((((....)))))), the folding enthalpy in data set [1] was -39.1 kcal/mol. Further, in data set [2], the Tm came out at 55.2 °C.
The like results for GTCTTCGAAAGAAAGGAC ((((((....)))..))) were, in that order, -10.7 kcal/mol and 26.7 °C.
With GCGCGGCGAAAGCAGAGC ((.(.((....)).).)), the folding enthalpy in data set [1] is -25.1 kcal/mol. The Tm in data set [2] is 63.8 °C.
On to GCACCGCGAAAGCAGAGC ((.(.((....)).).)), for which the folding enthalpy in data set [1] was -15.2 kcal/mol. The Tm in data set [2] stood at 41.5 °C.
The matching figures for GATGCCGAAAGGCTGATC ((((((....)))..))): -9.91 kcal/mol and 36.6 °C.
The like results for GCTGTAGGAAACTGTAGC (((..((....))..))) were, in that order, -11.7 kcal/mol and 29.2 °C.
As for GATCGAGGTTTCGATC ((((((....)))))), the folding enthalpy in data set [1] was -44.7 kcal/mol. In data set [2], the Tm stood at 53.2 °C.
The like results for GGGTATTCGAAAGAACCC (((..(((....)))))) were, in that order, -22 kcal/mol and 34.5 °C.
In the case of GCGGACGCCCGC ((((....)))), in data set [1], the folding enthalpy is -20.1 kcal/mol. Besides, the Tm in data set [2] is 56.1 °C.
The matching figures for GTCAATCCGAAAGGAGAC (((..(((....)))))): -20.3 kcal/mol and 32.5 °C.
The like results for GATCGTTCTCACGATC ((((((....)))))) were, in that order, -40.8 kcal/mol and 54.8 °C.
The like results for GATAACGGAAACGTCATC (((.(((....))).))) were, in that order, -19.3 kcal/mol and 31.4 °C.
For GCACGTGGAAACACGCAC (..((((....))))..), the folding enthalpy in data set [1] was -9.68 kcal/mol. In addition, in data set [2], the Tm worked out at 29.2 °C.
The like results for GATCATACCCATGATC ((((((....)))))) were, in that order, -38.6 kcal/mol and 46.5 °C.
Take GTTTCCGAAAGGAGCAAC ((((((....)))..))): the folding enthalpy in data set [1] was -11.8 kcal/mol. In addition, the Tm in data set [2] stood at 26.8 °C.
Regarding GGTAGATCGAAAGATACC (((..(((....)))))), the folding enthalpy in data set [1] is -19 kcal/mol. In data set [2], the Tm worked out at 33.1 °C.
For GCATCGCGAAAGCTAAGC ((.(.((....)).).)), the folding enthalpy in data set [1] is -6.7 kcal/mol. In data set [2], the Tm came to 30.7 °C.
The like results for GTCTAACCGAAAGGTGAC (((..(((....)))))) were, in that order, -17.6 kcal/mol and 42.2 °C.
Regarding GCCAAGCGAAAGCTAGGC (((.(((....))).))), the folding enthalpy in data set [1] was -40.1 kcal/mol. Further, in data set [2], the Tm worked out at 60.4 °C.
The matching figures for GATCAGTGCTCTGATC ((((((....)))))): -26.4 kcal/mol and 52.1 °C.
The matching figures for GACACCGAAAGGTGGTC ((((((....))).))): -12.8 kcal/mol and 55.6 °C.
On to GGGGCAGGAAACCACCCC ((((..(....)..)))), for which, in data set [1], the folding enthalpy was -28.6 kcal/mol. For the same sequence, in data set [2], the Tm was 36.6 °C.
In the case of GGGTGACGAAAGTCCCC (((.(((....)))))), the folding enthalpy in data set [1] was -34.9 kcal/mol. In data set [2], the Tm turned out to be 58.4 °C.
For GGACTTGGAAACAGGTCC ((((.((....)).)))), the folding enthalpy in data set [1] was -46.5 kcal/mol. In data set [2], the Tm was found to be 49.4 °C.
The like results for GGAGACGAAAGTCATTCC ((((((....)))..))) were, in that order, -12 kcal/mol and 29.6 °C.
GCGTGAAGACGC ((((....)))): in data set [1], the folding enthalpy was -23 kcal/mol. Also, in data set [2], the Tm was found to be 58.3 °C.
The like results for GAGCACCGAAAGGTTCTC (((.(((....))).))) were, in that order, -27.6 kcal/mol and 45.8 °C.
For GGCACCCGAAAGGGAGCC (((.(((....))).))), the folding enthalpy in data set [1] was -32.6 kcal/mol. Further, the Tm in data set [2] turned out to be 68.6 °C.
The like results for GTGGGACGAAAGTCGCAC (((.(((....))).))) were, in that order, -38.6 kcal/mol and 66.3 °C.
Take GGCTGCGAAAGCACCGCC ((((((....)))..))): the folding enthalpy in data set [1] was -20.7 kcal/mol. Moreover, the Tm in data set [2] worked out at 54.1 °C.
The like results for GGCTAAGGAAACTTGGCC (((.(((....))).))) were, in that order, -29.6 kcal/mol and 50.4 °C.
Take GCAAAGTCGAAAGACTGC (((..(((....)))))): the folding enthalpy in data set [1] was -19.5 kcal/mol. In data set [2], the Tm is 47.8 °C.
